This note sets out measurements from ChEMBL document CHEMBL1156976, “Enhancement of antiproliferative activity by molecular simplification of catalpol” (2010).

The source made the active and inactive calls. The calls are words filed in the database; no cut-off is given here. Some results are limits rather than exact numbers.

The test system of assay [1] is HBL-100. In words: Cell cycle arrest in human HBL100 cells assessed as accumulation at G0/G1 phase at 1 to 2 uM after 24 hrs using propidium iodide staining by flow cytometry. The class given is functional, cell-based. In short, it runs like this: (§1)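 Cells were seeded at 2.5–5 × 10^5 per well. After 24 h they were dosed at 1, 2, 3 and 5 for 24 h, then trypsinized and fixed overnight in ice-cold 70% ethanol at −20 °C. Samples were RNase-treated for 30 min at 37 °C in the dark and stained with propidium iodide. DNA content was read by flow cytometry on 25,000 cells/sample, giving sub-G1, G0/G1, S and G2/M fractions.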

Another assay concerns A2780. The assay is described as follows: Antiproliferative activity against human A2780 cells after 48 hrs by sulforhodamine B assay. To be noted: A2780, 48 h. Type of assay: functional. The procedure, abridged: (§2)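 SRB assay in RPMI 1640 with 5% heat-inactivated FCS and 2 mM L-glutamine at 37 °C. Seeding was 15,000 cells/well for WiDr, T-47D and HeLa, and 10,000 for A2780, SW1573 and HBL-100. Compound was added on day 1 from DMSO stock (400× top final; 0.25% v/v DMSO control), in triplicate dilutions over 1–100, for 48 h. Cells were fixed with cold 50% TCA for 60 min at 4 °C and read at OD 492 nm. Percentage growth was calculated from T0 and end OD by NCI formulas, as means ± SD of 3–5 experiments.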

Assay [2] has as its system HBL-100. The assay is described as follows: Antiproliferative activity against human HBL100 cells after 48 hrs by sulforhodamine B assay. As to conditions: HBL-100, 48 h. Type of assay: functional. In short, it runs like this:
as §2
(In general: In SRB staining, fixed cells bind dye roughly in proportion to their protein.)

For assay [3], the system named is HeLa. The assay is described as follows: Antiproliferative activity against human HeLa cells after 48 hrs by sulforhodamine B assay. Type of assay: functional. In short, it runs like this:
as §2

In assay [4] the test system is SW1573. In words: Antiproliferative activity against human SW1573 cells after 48 hrs by sulforhodamine B assay. Type of assay: functional. As to conditions: SW1573, 48 h. In short, it runs like this:
as §2

For the next assay, the system named is T47D. The assay is described as follows: Antiproliferative activity against human T47D cells after 48 hrs by sulforhodamine B assay. The class given is functional. In short, it runs like this: as §2
For assay [5], the system named is WiDr. The assay is described as follows: Antiproliferative activity against human WiDr cells after 48 hrs by sulforhodamine B assay. The class given is functional. In short, it runs like this: as §2
The subject of assay [6] is SW1573. In words: Cell cycle arrest in human SW1573 cells assessed as accumulation at G0/G1 phase at 1 to 2 uM after 24 hrs using propidium iodide staining by flow cytometry. Type of assay: functional, cell-based. The procedure, abridged:
as §1
In general terms: A flow cytometer gives signals particle by particle.

For assay [7], the system named is HBL-100. In words: Cell cycle arrest in human HBL100 cells assessed as accumulation at S phase at 1 to 2 uM after 24 hrs using propidium iodide staining by flow cytometry. Type of assay: functional, cell-based. The procedure, abridged: as §1
The subject of assay [8] is SW1573. In words: Cell cycle arrest in human SW1573 cells assessed as accumulation at S phase at 1 to 2 uM after 24 hrs using propidium iodide staining by flow cytometry. Type of assay: functional, cell-based. In short, it runs like this:
as §1

Assay [9] concerns HBL-100. The assay is described as follows: Cell cycle arrest in human HBL100 cells assessed as accumulation at sub G1 phase at 3 to 5 uM after 24 hrs using propidium iodide staining by flow cytometry. Type of assay: functional, cell-based. In short, it runs like this:
as §1

For assay [10], the system named is SW1573. The assay is described as follows: Cell cycle arrest in human SW1573 cells assessed as accumulation at sub G1 phase at 3 to 5 uM after 24 hrs using propidium iodide staining by flow cytometry. The class given is functional, cell-based. In short, it runs like this: as §1
In assay [11] the test system is HeLa. In words: Induction of apoptosis in human HeLa cells assessed as early apoptotic cells at 3 uM after 24 hrs using FITC-conjugated annexin V and propidium iodide staining by flow cytometry. The class given is functional. In short, it runs like this:
(§3)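 Cells were seeded at 0.25–0.5 × 10^6. After 24 h they were exposed to drug for 24 h, then kept in drug-free medium for a further 24 h. About 10,000 events were read (488/525 and 488/675 nm). Early apoptosis was AnnexinV+/PI−; late apoptosis was AnnexinV+/PI+.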

Assay [12] has as its system HeLa. In words: Induction of apoptosis in human HeLa cells assessed as late apoptotic cells at 3 uM after 24 hrs using FITC-conjugated annexin V and propidium iodide staining by flow cytometry. Type of assay: functional. The procedure, abridged: as §3
Assay [13] has as its system WiDr. In words: Induction of apoptosis in human WiDr cells assessed as early apoptotic cells at 3 uM after 24 hrs using FITC-conjugated annexin V and propidium iodide staining by flow cytometry. The class given is functional. The procedure, abridged: as §3
Assay [14] relates to WiDr. In words: Induction of apoptosis in human WiDr cells assessed as late apoptotic cells at 3 uM after 24 hrs using FITC-conjugated annexin V and propidium iodide staining by flow cytometry. Type of assay: functional. In short, it runs like this: as §3
The subject of assay [15] is HeLa. In words: Decrease in cyclin D1 expression in human HeLa cells at 10 uM by Western blot analysis. Type of assay: functional, cell-based. As to conditions: TDE = time-dependent effect. In short, it runs like this: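 HeLa cells were treated for 12 and 24 h, then lysed on ice in Tris pH 8.0/NaCl/NP-40/SDS/EDTA buffer with protease and phosphatase inhibitors, and cleared at 10,000 g. Proteins were run by SDS–PAGE and transferred to PVDF. Blots were probed with anti-cyclin D1, followed by HRP secondary for 30 min. Bands were detected by luminol chemiluminescence with p-iodophenol enhancement.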

One may read the GI50 as the concentration giving 50% growth inhibition. Lower therefore signals more potent growth inhibition. In the case of `CC(=O)O[C@@H]1OC=C[C@@H]2[C@H]1[C@@H](C)C[C@H]2O[Si](c1ccccc1)(c1ccccc1)C(C)(C)C`, the result in the assay with HBL-100 [1], in the assay with SW1573 [6], in the assay on HBL-100 [9] and in the assay on SW1573 [10] was Active. The GI50 with A2780 is 1.59 µM; in the assay on HBL-100 [2] it was 0.5 µM; with HeLa [3] it was 1.86 µM; in the assay on SW1573 [4] it was 0.59 µM; in the assay on T47D it was 1.46 µM; with WiDr [5], 1.26 µM. Moreover, the outcome with HBL-100 [7] and with SW1573 [8] was inactive. In addition, the Activity was 18% with HeLa [11]; 25% with HeLa [12]; 33% with WiDr [13]; 3.7% in the assay with WiDr [14]; “tde” with HeLa [15].

With `OC[C@H]1O[C@@H](O[C@@H]2OC=C[C@H]3[C@H](O)[C@@H]4O[C@]4(CO)[C@@H]23)[C@H](O)[C@@H](O)[C@@H]1O` [CATALPOL], the GI50 with A2780, in the assay on HBL-100 [2], in the assay on HeLa [3], with SW1573 [4], in the assay on T47D and with WiDr [5] was above 100 µM each time.

As for `CC(=O)O[C@H]1OC=C[C@H]2[C@@H]1[C@H](C)C[C@H]2O[Si](c1ccccc1)(c1ccccc1)C(C)(C)C`, the GI50 with A2780 was determined as 1.24 µM; in the assay with HBL-100 [2], 0.38 µM; in the assay with HeLa [3], 1.68 µM; in the assay on SW1573 [4], 0.43 µM; in the assay with T47D it was 1.62 µM; in the assay on WiDr [5] it was 1.13 µM. The Activity with HeLa [11] is recorded as 18%; in the assay on HeLa [12], 12%; in the assay with WiDr [13], 23%; in the assay on WiDr [14], 2.4%.
